Measured values as given in ChEMBL document CHEMBL3425429.
The source made the active and inactive calls. The calls are words filed in the database; no cut-off is given here.

Columns and labels:
[1] = Cytotoxicity against human MDA-MB-436 cells assessed as cell viability after 72 hrs by MTT assay; format: functional, cell-based; settings: MDA-MB-436, 72 h
[2] = target: Mitogen-activated protein kinase 1 (Homo sapiens, UniProt P28482); assay: Inhibition of human MAPK1
How it was run: (§1)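 Recombinant human protein kinases screened through the Eurofins KinaseProfiler service. IC50 values are means of two independent experiments.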

Mus musculus [3] = assay: Toxicity in SCID mouse xenografted with human MDA-MB-231 cells at 7.5 to 15 mg/kg/day, po qd administered for 18 days measured everyday during compound dosing; format: organism-based; parameters: route oral; settings: in vivo, 432 h
How it was run: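 SCID mice (5–6 weeks) implanted subcutaneously with 100 μL of MDA-MB-231 suspension at 5 ×10^7 per mL. At 150–200 mm3 tumours, mice were randomised (6 per group) and dosed orally once daily for 18 days in water with 25% PEG400 plus 5% DMSO. Side effects were monitored daily.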

MDA-MB-231 [4] = assay: Induction of apoptosis in human MDA-MB-231 cells assessed as early apoptotic cells at 0.3 uM after 24 hrs by annexin V-FITC/propidium iodide staining-based flow cytometric analysis (reference value: 1.58%); format: functional
[5] = Clearance in Sprague-Dawley rat at 10 mg/kg, po by LC/MS analysis; format: ADME, organism-based; parameters: dose 10 mg/kg, route oral; settings: in vivo
How it was run: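 Single oral gavage dose in male Sprague-Dawley rats fasted overnight; serial blood drawn via surgically placed jugular vein catheters at set times, plasma separated at once and measured by HPLC-MS/MS; noncompartmental parameters fitted; n=5.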

MDA-MB-231 [6] = assay: Induction of apoptosis in human MDA-MB-231 cells after 24 to 48 hrs by annexin V-FITC/propidium iodide staining-based flow cytometric analysis; format: functional, cell-based
[7] = target: Serine/threonine-protein kinase Chk1 (Homo sapiens, UniProt O14757); assay: Inhibition of human CHK1; how it was run: as §1
Sequence of Serine/threonine-protein kinase Chk1 (O14757 whole entry, the tested form may be a part): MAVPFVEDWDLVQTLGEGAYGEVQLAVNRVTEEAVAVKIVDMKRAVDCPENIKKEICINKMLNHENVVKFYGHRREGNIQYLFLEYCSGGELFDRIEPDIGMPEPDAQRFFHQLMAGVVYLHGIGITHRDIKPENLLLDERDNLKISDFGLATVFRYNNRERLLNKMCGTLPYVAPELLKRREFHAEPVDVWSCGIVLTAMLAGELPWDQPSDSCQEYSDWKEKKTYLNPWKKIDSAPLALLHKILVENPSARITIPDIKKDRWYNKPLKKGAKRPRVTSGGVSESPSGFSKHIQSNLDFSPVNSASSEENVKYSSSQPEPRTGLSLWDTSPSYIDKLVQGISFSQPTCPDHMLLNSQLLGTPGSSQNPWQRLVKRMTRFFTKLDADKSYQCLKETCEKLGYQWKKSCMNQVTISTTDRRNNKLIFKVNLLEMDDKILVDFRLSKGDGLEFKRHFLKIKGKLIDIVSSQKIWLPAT

Bcr/Abl fusion protein = Bcr/Abl fusion protein (Homo sapiens, UniProt P00519); assay: Inhibition of human BCR/ABL; format: protein assay
Sequence of Bcr/Abl fusion protein (P00519 whole entry, the tested form may be a part): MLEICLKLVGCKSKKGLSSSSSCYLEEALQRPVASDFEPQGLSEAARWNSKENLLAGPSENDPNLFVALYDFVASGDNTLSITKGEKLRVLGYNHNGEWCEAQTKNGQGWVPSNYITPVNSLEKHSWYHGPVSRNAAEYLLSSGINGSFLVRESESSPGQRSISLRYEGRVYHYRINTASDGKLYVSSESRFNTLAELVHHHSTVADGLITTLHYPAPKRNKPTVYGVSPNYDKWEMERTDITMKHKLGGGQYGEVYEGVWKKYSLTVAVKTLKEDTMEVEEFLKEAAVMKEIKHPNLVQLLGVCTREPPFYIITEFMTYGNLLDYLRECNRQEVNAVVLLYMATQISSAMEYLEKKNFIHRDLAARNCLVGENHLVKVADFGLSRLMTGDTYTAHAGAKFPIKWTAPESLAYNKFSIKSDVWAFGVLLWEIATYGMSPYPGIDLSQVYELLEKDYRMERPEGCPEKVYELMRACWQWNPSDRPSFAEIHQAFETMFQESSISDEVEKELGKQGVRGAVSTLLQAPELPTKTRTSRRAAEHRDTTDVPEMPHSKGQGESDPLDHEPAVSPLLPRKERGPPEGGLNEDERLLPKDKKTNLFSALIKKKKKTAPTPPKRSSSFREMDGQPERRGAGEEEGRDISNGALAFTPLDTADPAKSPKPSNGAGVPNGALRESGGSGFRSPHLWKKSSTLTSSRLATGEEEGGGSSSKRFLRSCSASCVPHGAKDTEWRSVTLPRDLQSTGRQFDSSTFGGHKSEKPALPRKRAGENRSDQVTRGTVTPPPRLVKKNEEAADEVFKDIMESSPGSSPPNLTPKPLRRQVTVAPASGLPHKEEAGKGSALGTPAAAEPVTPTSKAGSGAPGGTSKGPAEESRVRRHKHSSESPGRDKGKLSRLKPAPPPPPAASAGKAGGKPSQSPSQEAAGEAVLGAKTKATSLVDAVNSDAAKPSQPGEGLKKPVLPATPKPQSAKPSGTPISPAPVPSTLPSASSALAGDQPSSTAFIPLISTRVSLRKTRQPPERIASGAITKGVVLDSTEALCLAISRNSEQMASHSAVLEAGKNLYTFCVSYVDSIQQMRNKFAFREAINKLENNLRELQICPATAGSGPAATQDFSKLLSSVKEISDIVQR
Sequence of Bcr/Abl fusion protein (P11274 whole entry, further chain, the tested form may be a part): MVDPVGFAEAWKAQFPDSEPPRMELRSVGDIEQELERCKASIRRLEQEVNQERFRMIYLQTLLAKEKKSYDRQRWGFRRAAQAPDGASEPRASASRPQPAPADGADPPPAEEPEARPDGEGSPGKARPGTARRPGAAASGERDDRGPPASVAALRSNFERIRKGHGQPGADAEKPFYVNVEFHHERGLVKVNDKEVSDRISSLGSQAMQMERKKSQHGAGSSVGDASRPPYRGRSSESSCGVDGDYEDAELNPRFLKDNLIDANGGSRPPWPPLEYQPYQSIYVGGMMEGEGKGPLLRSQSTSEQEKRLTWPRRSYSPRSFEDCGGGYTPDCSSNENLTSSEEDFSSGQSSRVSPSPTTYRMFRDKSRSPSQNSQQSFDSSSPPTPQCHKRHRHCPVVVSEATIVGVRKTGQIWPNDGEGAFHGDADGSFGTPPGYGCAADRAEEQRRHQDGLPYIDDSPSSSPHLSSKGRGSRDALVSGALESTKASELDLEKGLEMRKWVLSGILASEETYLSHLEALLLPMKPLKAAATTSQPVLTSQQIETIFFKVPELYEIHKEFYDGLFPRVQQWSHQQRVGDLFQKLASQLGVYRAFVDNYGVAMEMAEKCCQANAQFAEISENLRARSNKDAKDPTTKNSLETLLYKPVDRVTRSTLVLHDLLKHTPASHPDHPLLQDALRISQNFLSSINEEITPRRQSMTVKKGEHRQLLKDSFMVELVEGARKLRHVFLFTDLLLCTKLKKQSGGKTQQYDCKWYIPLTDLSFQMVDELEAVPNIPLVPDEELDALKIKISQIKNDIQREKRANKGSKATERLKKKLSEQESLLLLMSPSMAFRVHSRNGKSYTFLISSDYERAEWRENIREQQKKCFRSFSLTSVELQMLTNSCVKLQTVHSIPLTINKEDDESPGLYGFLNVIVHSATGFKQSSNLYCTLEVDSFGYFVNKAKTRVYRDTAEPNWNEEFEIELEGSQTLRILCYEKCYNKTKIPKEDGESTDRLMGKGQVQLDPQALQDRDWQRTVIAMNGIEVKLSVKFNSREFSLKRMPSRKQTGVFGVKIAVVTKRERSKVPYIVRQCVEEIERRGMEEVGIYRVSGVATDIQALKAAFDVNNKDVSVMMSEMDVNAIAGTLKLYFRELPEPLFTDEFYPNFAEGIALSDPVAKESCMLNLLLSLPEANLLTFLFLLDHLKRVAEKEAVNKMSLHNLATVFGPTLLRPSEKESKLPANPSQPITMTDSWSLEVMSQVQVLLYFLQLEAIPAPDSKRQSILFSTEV
How it was run: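 Recombinant human BCR-ABL kinase, tested as part of a selected kinase panel through a commercial kinase-profiling service. IC50 is the mean of two independent experiments.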

MDA-MB-231 [8] = assay: Antitumor activity against human MDA-MB-231 cells xenografted in mouse assessed as tumor growth inhibition at 40 mg/kg/day, po; format: functional, organism-based
How it was run: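 Oral daily dosing at 40 mg kg−1 d−1 began once MDA-MB-231 xenografts reached about 200 mm3; three mice per group; tumor volume tracked.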

MDA-MB-231 [9] = assay: Induction of apoptosis in human MDA-MB-231 cells assessed as viable cells at 0.3 uM after 24 hrs by annexin V-FITC/propidium iodide staining-based flow cytometric analysis (reference value: 95.5%); format: functional; settings: MDA-MB-231, 24 h, read-out: Activity
MDA-MB-231 [10] = assay: Induction of apoptosis in human MDA-MB-231 cells assessed as early apoptotic cells at 0.3 uM after 48 hrs by annexin V-FITC/propidium iodide staining-based flow cytometric analysis (reference value: […]); format: functional
[11] = Cytotoxicity against human HBL1 cells assessed as cell viability after 72 hrs by MTT assay; format: functional, cell-based; settings: HBL1, 72 h
Aurora kinase A = Aurora kinase A (Homo sapiens, UniProt O14965); assay: Inhibition of human Aurora-A; how it was run: as §1
Sequence of Aurora kinase A (O14965 whole entry): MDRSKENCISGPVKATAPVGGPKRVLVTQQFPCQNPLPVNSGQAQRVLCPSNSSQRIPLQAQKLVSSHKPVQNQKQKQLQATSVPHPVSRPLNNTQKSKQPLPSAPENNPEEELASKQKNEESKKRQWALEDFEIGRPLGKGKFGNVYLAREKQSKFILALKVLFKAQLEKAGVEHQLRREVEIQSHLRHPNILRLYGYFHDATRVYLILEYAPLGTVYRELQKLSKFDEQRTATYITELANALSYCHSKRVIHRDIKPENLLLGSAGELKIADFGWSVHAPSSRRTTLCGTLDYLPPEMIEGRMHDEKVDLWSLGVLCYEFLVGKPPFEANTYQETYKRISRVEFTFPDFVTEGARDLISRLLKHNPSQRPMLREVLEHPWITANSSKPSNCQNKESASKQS

[12] = target: Protein kinase C alpha type (Homo sapiens, UniProt P17252); assay: Inhibition of human PKCalpha; how it was run: as §1
[13] = target: Proto-oncogene tyrosine-protein kinase Src (Homo sapiens, UniProt P12931)
[14] = target: RAC-alpha serine/threonine-protein kinase (Homo sapiens, UniProt P31749); assay: Inhibition of human PKBalpha; how it was run: as §1
Sequence of RAC-alpha serine/threonine-protein kinase (P31749 whole entry): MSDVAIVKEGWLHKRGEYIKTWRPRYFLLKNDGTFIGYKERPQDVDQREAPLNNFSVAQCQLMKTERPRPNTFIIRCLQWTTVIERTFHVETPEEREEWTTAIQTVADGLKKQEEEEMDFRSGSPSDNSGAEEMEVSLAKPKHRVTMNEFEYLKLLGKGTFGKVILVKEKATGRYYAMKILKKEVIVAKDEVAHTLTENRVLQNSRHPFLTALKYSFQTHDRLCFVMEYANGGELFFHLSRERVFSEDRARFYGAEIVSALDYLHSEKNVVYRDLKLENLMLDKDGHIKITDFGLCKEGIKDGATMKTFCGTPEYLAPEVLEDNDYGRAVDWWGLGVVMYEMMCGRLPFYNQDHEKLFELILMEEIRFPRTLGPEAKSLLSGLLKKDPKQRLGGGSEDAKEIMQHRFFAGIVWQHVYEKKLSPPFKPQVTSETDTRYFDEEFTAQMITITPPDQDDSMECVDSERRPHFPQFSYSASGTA

BT-474 = assay: Cytotoxicity against human BT474 cells assessed as cell viability after 72 hrs by MTT assay; format: functional, cell-based; settings: BT-474, 72 h
MDA-MB-231 [15] = assay: Induction of apoptosis in human MDA-MB-231 cells assessed as early apoptotic cells at 0.03 uM after 24 hrs by annexin V-FITC/propidium iodide staining-based flow cytometric analysis (reference value: 1.58%); format: functional
MDA-MB-231 [16] = assay: Antitumor activity against human MDA-MB-231 cells xenografted in SCID mouse assessed as tumor growth inhibition at 30 mg/kg/day, po qd administered for 18 days measured every 3 days during compound dosing relative to vehicle-treated control; format: functional; settings: read-out: TGI
How it was run: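 SCID mice (5–6 weeks) given subcutaneous injections of 5 ×10^6 MDA-MB-231 cells; at 150–200 mm3 tumors, randomized into 6 groups of 6; oral daily dosing (vehicle 25% PEG400 + 5% DMSO in sterile water), paclitaxel 10 mg/kg/week by tail vein; tumors measured every 3 days, volume = ab²/2; side effects monitored daily.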

MDA-MB-231 [17] = assay: Induction of apoptosis in human MDA-MB-231 cells assessed as late apoptotic cells at 0.3 uM after 48 hrs by annexin V-FITC/propidium iodide staining-based flow cytometric analysis (reference value: 4.25%); format: functional
MDA-MB-231 [18] = assay: cells; settings: Homo sapiens, MDA-MB-231, 72 h
MDA-MB-231 [19] = assay: Induction of apoptosis in human MDA-MB-231 cells assessed as viable cells at 0.03 uM after 48 hrs by annexin V-FITC/propidium iodide staining-based flow cytometric analysis (reference value: 94.4%); format: functional; settings: MDA-MB-231, 48 h, read-out: Activity
How it was run: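 MDA-MB-231 cells (ATCC; medium with 10% FBS, 37 °C, 5% CO2) plated at 2 × 10^5 per six-well well and treated with a range of concentrations for 24 and 48 h at 37 °C. Cells harvested, washed with ice-cold PBS, stained with annexin V-FITC apoptosis detection kit and analysed by flow cytometry.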

[20] = Terminal half life in Sprague-Dawley rat at 10 mg/kg, po by LC/MS analysis; format: ADME, organism-based; parameters: dose 10 mg/kg, route oral; settings: in vivo, read-out: beta t1/2 (converted)
How it was run: (§2)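 Male Sprague-Dawley rats fitted with jugular vein catheters and fasted overnight, then given a single 10 mg/kg oral gavage dose; n=5. Serial blood samples were spun at once to plasma and analysed by LC-MS/MS. Noncompartmental parameters were fitted.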

MDA-MB-231 [21] = assay: Induction of apoptosis in human MDA-MB-231 cells assessed as late apoptotic cells at 0.1 uM after 24 hrs by annexin V-FITC/propidium iodide staining-based flow cytometric analysis (reference value: 2.67%); format: functional
[22] = target: Serine/threonine-protein kinase PAK 1 (Homo sapiens, UniProt Q13153); assay: Inhibition of human PAK1; how it was run: as §1
Sequence of Serine/threonine-protein kinase PAK 1 (Q13153 whole entry): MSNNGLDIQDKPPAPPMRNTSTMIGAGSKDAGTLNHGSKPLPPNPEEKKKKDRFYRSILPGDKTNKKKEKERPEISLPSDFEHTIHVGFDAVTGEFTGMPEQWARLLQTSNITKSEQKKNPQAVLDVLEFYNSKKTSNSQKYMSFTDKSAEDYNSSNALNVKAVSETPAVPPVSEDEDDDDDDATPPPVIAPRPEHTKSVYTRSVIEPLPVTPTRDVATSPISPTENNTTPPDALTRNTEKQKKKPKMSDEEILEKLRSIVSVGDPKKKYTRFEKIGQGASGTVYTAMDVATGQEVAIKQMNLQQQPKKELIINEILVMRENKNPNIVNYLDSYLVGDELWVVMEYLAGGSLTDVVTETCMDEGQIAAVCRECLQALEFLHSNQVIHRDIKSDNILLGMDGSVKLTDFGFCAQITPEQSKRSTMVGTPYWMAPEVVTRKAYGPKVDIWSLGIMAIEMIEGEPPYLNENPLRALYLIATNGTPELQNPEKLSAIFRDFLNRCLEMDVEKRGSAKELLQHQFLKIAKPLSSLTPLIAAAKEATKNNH

[23] = target: Glycogen synthase kinase-3 beta (Homo sapiens, UniProt P49841); assay: Inhibition of human GSK3beta; how it was run: as §1
Mus musculus [24] = assay: In vivo inhibition of ERK phosphorylation in tumor of SCID mouse xenografted with human MDA-MB-231 cells at 30 mg/kg/day, po administered for 18 days measured post last dose by immunohistochemical analysis relative to vehicle-treated control; format: functional, organism-based
How it was run: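 SCID mice carrying subcutaneous MDA-MB-231 xenografts received oral dosing once daily for 18 days (vehicle 25% PEG400 plus 5% DMSO in sterile water); at the end, tumors formalin-fixed and paraffin-embedded, 4–8 μm sections immunostained (Ki67, phospho-proteins) or TUNEL/AP-Red labelled, and compared with control.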

[25] = Tmax in Sprague-Dawley rat at 10 mg/kg, po by LC/MS analysis; format: ADME, organism-based; parameters: dose 10 mg/kg, route oral; settings: in vivo; how it was run: as §2

IC50 [2]: > 10 µM
CL/F [5]: 35 mL/min/kg
IC50 [7]: > 10 µM
IC50 (Bcr/Abl fusion protein): 0.001 µM
IC50 (Aurora kinase A): > 10 µM
IC50 [12]: > 10 µM
IC50 [13]: 0.0009 µM
IC50 [14]: > 10 µM
IC50 (MDA-MB-231 [18]): 0.011 µM
half-life [20]: 12.8 h
IC50 [22]: > 10 µM
IC50 [23]: > 10 µM
Tmax [25]: 12 h
SMILES: CCn1nc(C#Cc2cc(C(=O)Nc3ccc(CN4CCN(C)CC4)c(C(F)(F)F)c3)ccc2C)c2c(N)ncnc21
IC50 [1]: 0.316 µM
Activity (Mus musculus [3]): Non-toxic
Activity (MDA-MB-231 [4]): 6.51%
Activity (MDA-MB-231 [6]): Dose-dependent effect
TGI (MDA-MB-231 [8]): Active
viability at 0.3 µM (MDA-MB-231 [9]): 76.7%
Activity (MDA-MB-231 [10]): 24.1%
IC50 [11]: 10 µM
IC50 (BT-474): > 10 µM
Activity (MDA-MB-231 [15]): 2.29%
inhibition in vivo at 30 mg/kg/day (MDA-MB-231 [16]): > 100%
Activity (MDA-MB-231 [17]): 10.3%
viability at 0.03 µM (MDA-MB-231 [19]): 90.5%
Activity (MDA-MB-231 [21]): 10.4%
inhibition (Mus musculus [24]): Active
